Assays:
MCF7 = experiment: Cytostatic activity against human MCF7 cells after 4 days by coulter counter analysis; conditions: MCF7, 96 h
CCRF-CEM [1] = experiment: Cytostatic activity against human CEM cells after 3 days by coulter counter analysis; format: functional, cell-based; conditions: 72 h
In short: (§1)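 CEM T-lymphocyte cultures exposed to compound, 3 days at 37 °C; living cells counted by Coulter counter; IC50 is the concentration inhibiting proliferation by 50%.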

L1210 = experiment: Cytostatic activity against mouse L1210 cells after 2 days by coulter counter analysis; format: functional, cell-based; conditions: L1210, 48 h
In short: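 Murine leukemia L1210 cultures exposed to compound, 2 days at 37 °C; living cells counted by Coulter counter; IC50 is the concentration inhibiting proliferation by 50%.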

HeLa = experiment: Cytostatic activity against human HeLa cells after 4 days by coulter counter analysis; format: functional, cell-based; conditions: 96 h
In short: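 HeLa cervix carcinoma cultures exposed to compound, 4 days at 37 °C; viable cells counted by Coulter counter; IC50 is the concentration giving 50% inhibition of proliferation.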

CCRF-CEM [2] = experiment: Cytostatic activity against human dCK-deficient CEM cells after 3 days by coulter counter analysis; format: functional, cell-based; conditions: 72 h
In short: as §1

[3] = target: Deoxycytidine kinase (Homo sapiens) (UniProt P27707); experiment: Activity at recombinant dCK (unknown origin) at 100 uM by HPLC analysis
Deoxycytidine kinase (Homo sapiens), sequence (P27707 whole entry, looked up): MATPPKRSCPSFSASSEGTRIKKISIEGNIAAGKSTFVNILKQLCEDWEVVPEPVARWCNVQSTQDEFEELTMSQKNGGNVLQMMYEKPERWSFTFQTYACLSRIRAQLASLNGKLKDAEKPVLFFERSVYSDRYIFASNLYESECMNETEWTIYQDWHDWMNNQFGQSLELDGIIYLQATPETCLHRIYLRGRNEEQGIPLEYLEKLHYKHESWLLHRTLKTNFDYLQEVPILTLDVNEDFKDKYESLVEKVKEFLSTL

CCRF-CEM [4] = experiment: Ratio of IC50 for human dCK-deficient CEM cells to IC50 for human CEM cells; format: functional
Serum [5] = experiment: Prodrug conversion in human serum assessed as gemicitabine formation at 100 uM by HPLC analysis; format: ADME, cell-free
In short: (§2)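 Compound at 100 μM in 50% human serum in PBS, 37 °C; aliquots taken at 0, 60 and 240 min; reverse-phase RP-18 HPLC (acetonitrile/H₂O) resolving dFdU and gemcitabine.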

Liver [6] = experiment: Prodrug conversion in mouse liver at 100 uM after 2 hrs by HPLC analysis; format: ADME, tissue-based
In short: (§3)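 Compound at 100 μM in murine liver extract in PBS, 37 °C; sampled at 0, 30 and 120 min; reverse-phase RP-18 HPLC (acetonitrile/H₂O) resolving dFdU and gemcitabine.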

Serum [7] = experiment: Prodrug conversion in human serum assessed as dFdU formation at 100 uM up to 240 mins by HPLC analysis; format: ADME, cell-free; conditions: 4 h
In short: as §2

Liver [8] = experiment: Prodrug conversion in mouse liver assessed as dFdU formation at 100 uM after 2 hrs by HPLC analysis; format: ADME, tissue-based
In short: as §3

Serum [9] = experiment: Metabolic stability in human serum assessed as dFdU formation at 100 uM up to 240 mins by HPLC analysis; format: ADME, cell-free; conditions: 4 h
In short: as §2

Liver [10] = experiment: Prodrug conversion in mouse liver assessed as dFdU formation at 100 uM by HPLC analysis; format: ADME, tissue-based
In short: as §3

Liver [11] = experiment: Prodrug conversion in mouse liver assessed as gemicitabine formation at 100 uM by HPLC analysis; format: ADME, tissue-based
In short: as §3

Compound	IC50 (MCF7)	IC50 (CCRF-CEM [1])	IC50 (L1210)	IC50 (HeLa)	IC50 (CCRF-CEM [2])	Activity [3]	Ratio IC50 (CCRF-CEM [4])	Stability (Serum [5])	Stability (Liver [6])	Stability (Serum [7])	Stability (Liver [8])	Stability (Serum [9])	Drug metabolism (Liver [10])	Drug metabolism (Serum [5])	Drug metabolism (Serum [7])	Drug metabolism (Liver [11])
CCCC(CCC)C(=O)Nc1ccn([C@@H]2O[C@H](CO)[C@@H](O)C2(F)F)c(=O)n1 [LY-2334737]	550 nM	5200 nM	1100 nM	760 nM	161000 nM											
C=CCCCCCCCCC(=O)Nc1ccn([C@@H]2O[C@H](CO)[C@@H](O)C2(F)F)c(=O)n1	6.2 nM	71 nM	18 nM	12 nM	12000 nM											
C=CCCCCCCCCCCC(=O)Nc1ccn([C@@H]2O[C@H](CO)[C@@H](O)C2(F)F)c(=O)n1	7.9 nM	69 nM	21 nM	13 nM	6800 nM	< 1%										
C=CCCCCCCCCCNc1ccn([C@@H]2O[C@H](CO)[C@@H](O)C2(F)F)c(=O)n1	28000 nM	13000 nM	7000 nM	3400 nM	60000 nM		4.6									
CCCCCCCCCCC(=O)Nc1ccn([C@@H]2O[C@H](CO)[C@@H](O)C2(F)F)c(=O)n1	5.3 nM	60 nM	14 nM	8.9 nM	5800 nM											
C=CCCCCCCC(=O)Nc1ccn([C@@H]2O[C@H](CO)[C@@H](O)C2(F)F)c(=O)n1	7.9 nM	140 nM	24 nM	42 nM	20000 nM											
O=c1nc(NCCCCCCCCCCCO)ccn1[C@@H]1O[C@H](CO)[C@@H](O)C1(F)F	27000 nM	86000 nM	29000 nM	22000 nM	140000 nM		2	Stable	Stable	Stable	Stable					
Nc1ccn([C@@H]2O[C@H](CO)[C@@H](O)C2(F)F)c(=O)n1 [GEMCITABINE]	7.2 nM	69 nM	13 nM	9.9 nM	7600 nM	15%						Unstable				
O=C(CCCCCCCCCCO)Nc1ccn([C@@H]2O[C@H](CO)[C@@H](O)C2(F)F)c(=O)n1	8.1 nM	240 nM	23 nM	49 nM	19000 nM								Active	Active	Active	Active
O=c1nc(NCCCCCCCCCCCF)ccn1[C@@H]1O[C@H](CO)[C@@H](O)C1(F)F	26000 nM	28000 nM	28000 nM	17000 nM	134000 nM		4.8									
O=C(CCCCCCCCCCF)Nc1ccn([C@@H]2O[C@H](CO)[C@@H](O)C2(F)F)c(=O)n1	7.7 nM	59 nM	53 nM	11 nM	7200 nM	< 1%										

— ChEMBL document CHEMBL3108757, “Synthesis and cytostatic evaluation of 4-N-alkanoyl and 4-N-alkyl gemcitabine analogues” (J Med Chem, 2014)
